The record followed here is ChEMBL document CHEMBL4699545, “Non-cytotoxic 1,2,3-triazole tethered fused heterocyclic ring derivatives display Tax protein inhibition and impair HTLV-1 infected cells” (Bioorg Med Chem, 2020).

Calls of active or inactive are those of the source. No cut-off for these calls is given here.

For orientation: inhibition means the percentage by which the read-out fell short of the control.

Data set [1] deals with MT2. As to the kind of experiment: Cytotoxicity against human MT2 cells infected with HTLV-1 assessed as reduction in metabolic activity at 50 uM incubated for 72 hrs in presence of resazurin by resazurin reduction method relative to control. The data set is classed as functional. The procedure, abridged:
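MT-2 cells incubated with compound at a final 50 µM in 0.5% DMSO for 72 h at 37 °C, 5% CO₂. Resazurin (10 µM) was added for the final 4 h and fluorescence read at 590 nm; medium-only wells gave background. RFU normalized between 0.5% DMSO (0) and 20 µM etoposide (100) controls. Three independent days.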
On the technique in general: The colour change of resazurin is a common sign of viable cells or microbes.

In data set [2] the test system is MT2. The data set can be described thus: Cell cycle arrest in human MT2 cells infected with HTLV-1 assessed as accumulation at G0/G1 phase at 50 uM incubated for 72 hrs by RNaseA/propidium iodide staining based FACSCalibur flow cytometry. Type of data set: functional. The essentials: (§1)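 MT-2 cells (3 × 10⁵/well) exposed to compound (300 µM stock, 100 µl added to 500 µl cells) for 72 h at 37 °C, 5% CO₂. Cells were PBS-washed and fixed in ice-cold 70% ethanol overnight at -20 °C, then RNase A treated 30 min at 37 °C and PI stained. 10,000 events were acquired and phase percentages modelled. Triplicate, mean ± SD; one-way ANOVA/Tukey versus 0.5% DMSO.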
In general terms: Flow cytometry measures light scatter and fluorescence of single cells or particles in a stream.

In data set [3] the test system is Huh-7. As to the kind of experiment: Cytotoxicity against human Huh-7 cells assessed as reduction in cell viability by measuring viability index at 50 uM after 72 hrs in presence of resazurin by resazurin reduction method. The data set is classed as cell-based. The following applies: huh-7, 72 h. The procedure, abridged: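 Huh-7 cells (3.6 × 10⁴ cells/mL) were exposed to twofold serial dilutions in PBS, 10 points from 50 µM, for 72 h at 37 °C, 5% CO₂. Resazurin (10 µM) was added for the final 4 h and fluorescence read. Viability = RFU treated / mean RFU of 0.5% DMSO wells.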

The test system of data set [4] is MT2. The data set can be described thus: Cell cycle arrest in human MT2 cells infected with HTLV-1 assessed as accumulation at S phase at 50 uM incubated for 72 hrs by RNaseA/propidium iodide staining based FACSCalibur flow cytometry. The data set is classed as functional. The essentials: as §1
Data set [5] deals with MT2. The data set can be described thus: Cell cycle arrest in human MT2 cells infected with HTLV-1 assessed as accumulation at G2/M phase at 50 uM incubated for 72 hrs by RNaseA/propidium iodide staining based FACSCalibur flow cytometry. The data set is classed as functional. The procedure, abridged:
as §1

In data set [6] the test system is MT2. As to the kind of experiment: Induction of apoptosis in human MT2 cells infected with HTLV-1 at 50 uM measured after 72 hrs by annexinV-Cy5/propidium iodide staining based FACSCalibur flow cytometry. Type of data set: functional, cell-based. The procedure, abridged: (§2)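 MT-2 cells (3 × 10⁵/well) were treated for 72 h at 37 °C, 5% CO₂, then stained with annexin-V Cy5/PI per kit. Within an FSC/SSC live-cell gate, total annexin-V⁺ cells (early PI⁻ plus late PI⁺) were counted by flow cytometry. 0.5% DMSO served as negative control and etoposide 20 µM as positive. Triplicate, mean ± SD, ANOVA/Tukey.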

For data set [7], the system named is MT2. The data set can be described thus: Induction of apoptosis in human MT2 cells infected with HTLV-1 assessed as activation of caspase-3/7 at 50 uM measured after 72 hrs by CellEvent caspase 3/7 green detection reagent based assay. Type of data set: functional, cell-based. The essentials: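 MT-2 cells (3 × 10⁵/well) were exposed to compound (300 µM stock, 100 µl into 500 µl) for 72 h at 37 °C, 5% CO₂. CellEvent caspase-3/7 green reagent was added for 45 min at room temperature in the dark. 10,000 events were acquired, and the percentage of active caspase-3/7⁺ cells was taken within an FSC/SSC live-cell gate. Triplicate, mean ± SD, ANOVA/Tukey versus 0.5% DMSO.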

Data set [8] can be described thus: Effect on HTLV-1 Tax expression in lentiviral pLVX-TET3G transduced human Jurkat LTR-GFP inducible Tax assessed as doxycyclin-treated GFP negative PI positive dead cells at 50 uM after 72 hrs by flow cytometry (reference value: 16.82 +/- 3.37 %).
Data set [9] relates to MT2. As to the kind of experiment: Cell cycle arrest in human MT2 cells infected with HTLV-1 assessed as accumulation at G2/M phase at 20 uM incubated for 72 hrs by RNaseA/propidium iodide staining based FACSCalibur flow cytometry. Type of data set: functional. The procedure, abridged:
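Etoposide 20 µM used as reference in MT-2 cell cycle assay: 3 × 10⁵ cells/well, 72 h at 37 °C. Ethanol fixation (70%, overnight -20 °C), RNase A 30 min at 37 °C, then PI staining. 10,000 events acquired by flow cytometry and G0/G1, S and G2/M fractions modelled. Triplicate, mean ± SD.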

The test system of data set [10] is MT2. As to the kind of experiment: Cytotoxicity against human MT2 cells infected with HTLV-1 assessed as reduction in metabolic activity at 20 uM incubated for 72 hrs in presence of resazurin by resazurin reduction method. The data set is classed as functional, cell-based. The procedure, abridged:
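Reference etoposide at 20 µM (final, 0.5% DMSO) served as the positive control in the MT-2 resazurin screen. Cells were incubated 72 h, with 10 µM resazurin added for the last 4 h, and fluorescence read at 590 nm. Three independent days.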

Data set [11] concerns MT2. The data set can be described thus: Induction of apoptosis in human MT2 cells infected with HTLV-1 at 50 uM measured after 72 hrs by annexinV-Cy5/propidium iodide staining based FACSCalibur flow cytometry (reference value: 18.7 +/- 5.33 %). The data set is classed as functional. The procedure, abridged:
as §2

On to `COc1cc2ncnc(NCc3cn(CC4CCN(Cc5ccccc5)CC4)nn3)c2cc1OC`, for which, in data set [1], the inhibition at 50 µM is no less than 70%. For the same molecule, the result in data set [2], in data set [4] and in data set [5] was inactive. Besides, in [3], the Growth_index amounted to 0.65. The result in data set [6] and in data set [7] was Active.

With `Clc1ccc2c(NCCn3cc(CNc4ncnc5ccccc45)nn3)ccnc2c1`, the inhibition at 50 µM in data set [1] is no less than 70%. In addition, the “GFP-PI+ dead cells %” value in [8] was determined as 44.88%. For the same molecule, the outcome in data set [2], in [4] and in data set [5] was inactive. Also, the Growth_index in data set [3] is on record as 0. The result in data set [6] and in [7] was Active.

Take `c1ccc(CN2CCC(Cn3cc(CNc4ncnc5ccccc45)nn3)CC2)cc1`: the inhibition at 50 µM in data set [1] was no less than 70%. Besides, the result in data set [2], in data set [4] and in data set [5] was inactive.

As to `O=C1c2ccccc2C(=O)N1Cc1cn(CCNc2ccnc3cc(Cl)ccc23)nn1`, in data set [1], the inhibition at 50 µM is no less than 70%. In addition, the Growth_index in [3] turned out to be 0.85. In data set [4], the result was Active.

Consider `COc1cc([C@@H]2c3cc4c(cc3[C@@H](O[C@@H]3O[C@@H]5CO[C@@H](C)O[C@H]5[C@H](O)[C@H]3O)[C@H]3COC(=O)[C@H]23)OCO4)cc(OC)c1O`, for which the outcome in data set [9] was inactive. The inhibition result in data set [10] was “Active”.

`O=C(Cn1cc(CSc2nc3ccccc3[nH]2)nn1)N1CCN(Cc2ccccc2)CC1`: the inhibition at 50 µM in data set [1] was no less than 70%. Moreover, the outcome in [2], in data set [4] and in [5] was inactive.

Regarding `COc1cc2ncnc(NCc3cn(CCNc4ccnc5cc(Cl)ccc45)nn3)c2cc1OC`, the inhibition at 50 µM in data set [1] was no less than 70%. Moreover, the “GFP-PI+ dead cells %” value in [8] is 90.98%. The outcome in data set [2], in [4] and in data set [5] was inactive. The Growth_index in data set [3] is given as 0. The result in [6] and in data set [7] was Active.

As for `O=C(Cn1cc(CNc2ncnc3ccccc23)nn1)N1CCN(Cc2ccccc2)CC1`, the inhibition at 50 µM in data set [1] is no less than 70%. For the same molecule, the result in data set [2], in data set [4] and in data set [5] was inactive.

On to `Cc1cc(=O)oc2cc(OCc3cn(CC4CCN(Cc5ccccc5)CC4)nn3)ccc12`, for which, in data set [1], the inhibition at 50 µM is no less than 70%. For the same molecule, the Activity in data set [11] is recorded as 39.96%. The result in [2], in data set [4] and in data set [5] was inactive. In data set [3], the Growth_index turned out to be 0.61. Besides, the result in [6] and in [7] was Active.
